FGF22 binding: FGF22 (human) thermal shift binding; Q9HCT0; recombinant FGF22 thermal shift, SYPRO orange fluorescence; percent of sucrose octasulfate shift, DMSO zero; activity (Tm shift, normalised), % at 9.99 µM; 1.5% of 340,000 active; AID 651658;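 active = mean Tm shift, scaled 0 neutral to 100 positive control, at about 1.3% or above, every replicate too, limit read from the data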
Target sequence (Q9HCT0 whole entry, looked up): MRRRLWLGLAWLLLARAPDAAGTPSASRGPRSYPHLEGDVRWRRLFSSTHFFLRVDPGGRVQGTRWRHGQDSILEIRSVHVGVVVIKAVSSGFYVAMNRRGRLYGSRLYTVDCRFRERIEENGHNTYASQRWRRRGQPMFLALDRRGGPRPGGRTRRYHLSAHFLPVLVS
697 NFkB inh: lowers PMA/ionomycin-induced NF-kB signal in 697 B cells; 697 B-cell NF-kB luciferase reporter, 16 h; inhibition, % at 4 µM; 0.33% of 330,000 active; AID 435022; in the data active = inhibition above about 35%
NR2E3 ag-1: human photoreceptor-specific nuclear receptor agonism. Q9Y5X4. CHO-S Gal4-NCOR/VP16-NR2E3 two-hybrid, luciferase. inhibition of corepressor binding, % at 3.98 µM. 0.35% of 360,000 active;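 active = inhibition above the mean of all tested compounds plus 3 SD, cut at about 70% in these data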;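 note: 0% = DMSO with NR2E3 transfected cells and 100% = cells lacking NR2E3 construct; higher means lower luciferase signal from less NR2E3 corepressor binding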
Target sequence (Q9Y5X4 whole entry, looked up, the tested form may be a part): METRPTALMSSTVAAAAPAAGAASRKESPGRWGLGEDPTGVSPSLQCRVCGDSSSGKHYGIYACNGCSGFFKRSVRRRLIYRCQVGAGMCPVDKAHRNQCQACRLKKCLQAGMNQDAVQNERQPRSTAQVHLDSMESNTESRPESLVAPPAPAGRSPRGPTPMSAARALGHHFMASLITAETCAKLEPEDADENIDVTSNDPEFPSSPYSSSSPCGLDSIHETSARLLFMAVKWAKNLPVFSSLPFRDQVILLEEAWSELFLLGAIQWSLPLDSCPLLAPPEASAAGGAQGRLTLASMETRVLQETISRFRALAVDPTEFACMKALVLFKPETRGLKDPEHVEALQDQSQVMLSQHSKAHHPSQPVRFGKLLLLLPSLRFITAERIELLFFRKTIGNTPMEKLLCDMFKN
NR2E3 ag-2: agonists of human nuclear receptor NR2E3; GST-NR2E3/biotin-RetCOR TR-FRET, 1536-well; inhibition of corepressor binding, % at 4.78 µM; 0.12% of 320,000 active; AID 2300;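 active = percent inhibition above the cutoff of mean plus 3 SD of all tested compounds, set per screening campaign, cut at about 20% in these data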;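 note: 0% = DMSO wells and 100% = biotin wells as full block of FRET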
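Material – GST-tagged NR2E3 plus biotinylated RetCOR corepressor · Quantity – NR2E3 fusion 1.35 nM · Times – 5 h incubation at 4 °C · Medium – pH 7.5 Tris-based buffer · Technique – TR-FRET, Eu(K)-anti-GST donor, streptavidin-D2 acceptor, ex 340, em 617/671 nm · Benchmarks – high control biotin, low control 0.6% DMSO · Format – 1536-well plates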
Jurkat NFkB inh: lowers PMA/ionomycin-induced NF-kB signal in Jurkat cells. PMA/ionomycin-induced NF-kB luciferase reporter, luminescence. inhibition, % at 4 µM. 0.53% of 330,000 active. AID 435003; in the data active = inhibition above about 50%
miR122 inh: inhibitors of miR-122 in Huh7 cells; Huh7 miR-122 Renilla luciferase sensor, 48 h; neutral wells = 0, positive control = 100; activation (reporter increase), % at 12.5 µM; 0.3% of 340,000 active; AID 602342;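 active = mean replicate activation score at least 90 and every replicate individually at or above 90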;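 note: higher luciferase means less miR-122 activity so hits act as miR-122 inhibitors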
697 NFkB conf: lowers PMA/ionomycin-induced NF-kB signal in 697 B cells; shares compounds with 697 NFkB inh; 697 B-cell NF-kB luciferase, 16 h; inhibition, % at 4 µM; 35% of 2,000 active; in the data active = inhibition mostly above about 28%, no sharp cut-off; inactive = mostly below about 22%
An asterisk follows results filed as active; [ ] = another dose, or the depositor's remark. Sampled rows, rich in hits. Any-hit rate of the full collection: about 2.2%.

For COc1cc2[nH]c(=S)n(CC3CCCO3)c(=O)c2cc1OC (centres undefined) the results were FGF22 binding 0, 697 NFkB inh 37*, NR2E3 ag-1 0, NR2E3 ag-2 3, Jurkat NFkB inh 2, miR122 inh 1 and 697 NFkB conf 23.
Cc1[nH]c2ccccc2c1/C=N/Nc1nc(Nc2ccc(F)cc2)nc(N2CCOCC2)n1 was read as 697 NFkB inh 48*, NR2E3 ag-1 3, NR2E3 ag-2 0, Jurkat NFkB inh 32, miR122 inh 0 and 697 NFkB conf 60*.
CC(=O)Sc1nc(-c2ccccc2)[nH]c1S(=O)(=O)c1ccc(C)cc1 was read as 697 NFkB inh -1, NR2E3 ag-2 5 and Jurkat NFkB inh 2.
`CC(=O)Nc1cccc(C(=O)NNC(=O)c2ccc(NS(=O)(=O)c3cccs3)cc2)c1` gave FGF22 binding 0, NR2E3 ag-1 -6 and miR122 inh 1.
Screening Cn1c(=NC(=O)CCl)sc2ccccc21 returned FGF22 binding 0, 697 NFkB inh 88*, NR2E3 ag-1 -11, NR2E3 ag-2 -3, Jurkat NFkB inh 46 and 697 NFkB conf 79*.
Screening Cc1ccc(-c2csc(N3C(=N)SCC3=O)n2)cc1 returned FGF22 binding 0, 697 NFkB inh -268, NR2E3 ag-2 -1, Jurkat NFkB inh -104 and 697 NFkB conf -169.
`CCc1ccc(/C=C2\SC(=S)N(CCC(=O)Nc3cc(C)on3)C2=O)cc1` gave FGF22 binding 43, 697 NFkB inh 59*, NR2E3 ag-1 -22, NR2E3 ag-2 3, Jurkat NFkB inh -3 and 697 NFkB conf 44*.
Screening CCN1C(C)=C(C)S/C1=C1\SC(=S)N(NC(C)=O)C1=O returned FGF22 binding 0, 697 NFkB inh 10, NR2E3 ag-1 18, NR2E3 ag-2 -6, Jurkat NFkB inh 4 and miR122 inh 0.
Screening CC(=O)Nc1ccc(NC(=O)C(C)Oc2ccc(Cl)cc2Cl)cc1 (centres undefined) returned FGF22 binding 43, 697 NFkB inh 2, NR2E3 ag-1 10, NR2E3 ag-2 2 and Jurkat NFkB inh 7.
COc1ccc(CN(C)C[C@@H]2Oc3ccc(NC(=O)Nc4ccc(F)cc4)cc3C(=O)N([C@H](C)CO)C[C@H]2C)cc1 was read as FGF22 binding -1 and miR122 inh -3[16.7 µM].
Screening C[C@H](CO)N1C[C@H](C)[C@@H](CN(C)CC2CC2)Oc2ccc(NS(=O)(=O)c3cn(C)cn3)cc2C1=O returned FGF22 binding 0 and miR122 inh -3[16.7 µM].
`Cc1ccc(OCC(=O)Oc2c(C)cccc2C)cc1` gave FGF22 binding 0, 697 NFkB inh 1, NR2E3 ag-1 -29, NR2E3 ag-2 1 and Jurkat NFkB inh -8.
For CCN(Cc1ccccc1)S(=O)(=O)c1ccc(C(=O)N(CCCN(C)C)c2nc3cc4c(cc3s2)OCO4)cc1 the results were FGF22 binding 0, 697 NFkB inh -28, NR2E3 ag-1 -6, NR2E3 ag-2 -2, Jurkat NFkB inh 2 and miR122 inh -5.
O=C(CC1C(=O)NCCN1Cc1ccc(-c2ccccc2)cc1)NCCc1ccccn1 (centres undefined) was read as FGF22 binding 0, 697 NFkB inh -7, NR2E3 ag-1 12, NR2E3 ag-2 0 and Jurkat NFkB inh 4.
Screening COc1cccc(-c2noc(CCC(=O)NCCc3ccccc3)n2)c1 returned FGF22 binding 0, 697 NFkB inh 49*, NR2E3 ag-1 47, NR2E3 ag-2 -1, Jurkat NFkB inh -9, miR122 inh 1 and 697 NFkB conf 49*.
For Cc1nc2c(-c3ccc(Cl)cc3)cnn2c(N)c1-c1ccc(F)cc1 the results were FGF22 binding 0, 697 NFkB inh -248, NR2E3 ag-1 32, NR2E3 ag-2 1, Jurkat NFkB inh -51 and miR122 inh 0.
CS(=O)(=O)Nc1ccc2c(c1)[C@H]1C[C@@H](CC(=O)NC3CCCCC3)O[C@H](CO)[C@H]1O2 was read as FGF22 binding 0 and miR122 inh 5[16.7 µM].
O=C(N/N=C/c1cccnc1)c1cc(-c2ccccc2OCc2ccccc2)n[nH]1 was read as FGF22 binding 0, 697 NFkB inh 35*, NR2E3 ag-1 2, NR2E3 ag-2 0, Jurkat NFkB inh 22, miR122 inh 5 and 697 NFkB conf 26*.
For C[C@@H]1CN([C@@H](C)CO)C(=O)c2cc(/C=C/c3ccccc3)cnc2O[C@H]1CN(C)C(=O)Cc1ccccn1 the results were FGF22 binding 0 and miR122 inh -13[16.7 µM].
`Cc1cc(=O)oc2cc(OCCc3ccccc3)ccc12` gave FGF22 binding 0, 697 NFkB inh -297, NR2E3 ag-1 -65, NR2E3 ag-2 1, Jurkat NFkB inh -78 and 697 NFkB conf -263.
`Cc1ccc(S(=O)(=O)N2C[C@@H](O)COC[C@H]3O[C@@H](CC(=O)NCC4CCCCC4)CC[C@@H]32)cc1` gave FGF22 binding 0 and miR122 inh -2[16.7 µM].
C[C@@H]1CN([C@H](C)CO)C(=O)c2cc(NC(=O)Nc3ccc(C(F)(F)F)cc3)ccc2O[C@@H](C)CCCCO[C@@H]1CN(C)C(=O)C1CCCCC1 was read as FGF22 binding 0 and miR122 inh -5[16.7 µM].
For COc1ccccc1NC(=O)/C=C\c1ccco1 the results were FGF22 binding 0, 697 NFkB inh -4, NR2E3 ag-1 -40, NR2E3 ag-2 -1, Jurkat NFkB inh -11 and miR122 inh 5.
`CCc1ccccc1NS(=O)(=O)c1ccc(OC)c2ncccc12` gave FGF22 binding 0, 697 NFkB inh 11, NR2E3 ag-1 -40, NR2E3 ag-2 -2, Jurkat NFkB inh 7 and miR122 inh 84.
Screening C[C@@H]1CN([C@@H](C)CO)C(=O)c2cc(C#CCc3ccccc3)cnc2O[C@H]1CN(C)CC1CCCC1 returned FGF22 binding 0 and miR122 inh -18[16.7 µM].
Screening O=[N+]([O-])c1ccc(NN=Cc2ccccc2O)nc1 returned FGF22 binding 0, NR2E3 ag-1 23 and miR122 inh -5.
Screening CNC[C@H]1Oc2ccc(NC(=O)CCN3CCOCC3)cc2CC(=O)N([C@@H](C)CO)C[C@H]1C returned FGF22 binding 0 and miR122 inh 1[16.7 µM].
`C[C@@H](NC(=O)[C@@H]1[C@@H](CO)[C@@H]2Cn3c(ccc(-c4cccnc4)c3=O)[C@H]1N2C)c1ccccc1` gave FGF22 binding 0 and miR122 inh 1[16.7 µM].
